STEP inh – STEP phosphatase inhibitors, primary screen, biochemical, fluorescence intensity, uHTS; recombinant STEP, OMFP fluorogenic substrate; inhibition, % at 20 µM; hit rate 0.25% among 360,000; AID 588621, 2011;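 active = inhibition at 20 µM, scaled per plate between control wells, above about 37%, limit read from the data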;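 also: 0% = DMSO with enzyme and substrate and 100% = substrate only without enzyme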
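System: isolated STEP enzyme; schedule: 20 min enzyme reaction at room temperature, protected from light; medium: Bis-Tris buffer pH 6.0, 2.5 mM DTT, 0.005% Tween 20; signal: fluorescence, 480/540 nm; dosing: single compound dose of 20 µM, 1% DMSO final; also added: OMFP substrate, 25 µM final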
Scp1 inh – Scp-1 phosphatase inhibitors, primary screen, biochemical, colorimetric, uHTS; Recombinant Scp1, phosphopeptide, malachite green phosphate absorbance; inhibition, % at 20 µM; hit rate 0.88% among 340,000; Carboxy-terminal domain RNA polymerase II polypeptide A small phosphatase 1 (Homo …;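 active = inhibition above about 50% at 20 µM, limit read from the data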;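 also: plate controls were DMSO wells with enzyme for no effect and wells lacking enzyme for full effect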
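System: SCP-1 catalytic domain; Reagent: Phospho 17-mer peptide substrate; Doses: one concentration, 20 µM, with 1.0% DMSO; Incubation: 45 min room-temperature reaction, 5 min colour, 30 min stabiliser; Signal: Phosphate-binding colour reagent, absorbance read at 630 nm.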
PP5 primary – PP5 phosphatase inhibitors, primary screen, biochemical, fluorescence; Serine/threonine-protein phosphatase 5 (Homo sapiens), P53041; purified PP5c, OMFP substrate fluorescence; inhibition, % at 6.7 µM; hit rate 0.18% among 320,000; AID 1987, 2009;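 active = inhibition above the campaign's mean inhibition across all tested compounds plus 3 SD, cut at about 9.5% in these data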;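 also: 0% = DMSO only and 100% = 100 µM cantharidin control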
Target sequence (P53041 whole entry, looked up): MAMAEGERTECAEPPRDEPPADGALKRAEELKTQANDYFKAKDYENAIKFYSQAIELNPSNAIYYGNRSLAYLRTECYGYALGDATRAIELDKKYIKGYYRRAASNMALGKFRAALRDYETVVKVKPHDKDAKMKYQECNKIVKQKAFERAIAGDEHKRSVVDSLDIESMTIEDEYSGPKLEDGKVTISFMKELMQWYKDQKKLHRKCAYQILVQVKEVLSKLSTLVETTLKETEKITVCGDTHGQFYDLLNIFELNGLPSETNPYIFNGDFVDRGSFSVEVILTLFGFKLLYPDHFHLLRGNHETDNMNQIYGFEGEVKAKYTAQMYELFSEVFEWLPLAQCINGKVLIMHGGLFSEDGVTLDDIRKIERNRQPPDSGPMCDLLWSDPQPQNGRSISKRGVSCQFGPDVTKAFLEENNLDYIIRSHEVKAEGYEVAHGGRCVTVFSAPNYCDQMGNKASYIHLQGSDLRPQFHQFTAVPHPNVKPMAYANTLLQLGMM
LMPTP block – LMPTP phosphatase inhibitors, primary screen, biochemical, fluorescence intensity, uHTS; recombinant LMPTP-A, OMFP fluorogenic substrate; inhibition, % at 20 µM; hit rate 0.22% among 360,000;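 active = compounds that cut the enzyme signal by at least half of the control window in the single-dose screen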;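 also: plate controls were DMSO wells with enzyme plus substrate for no effect and substrate without enzyme for full effect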
Target sequence (P24666 whole entry, looked up): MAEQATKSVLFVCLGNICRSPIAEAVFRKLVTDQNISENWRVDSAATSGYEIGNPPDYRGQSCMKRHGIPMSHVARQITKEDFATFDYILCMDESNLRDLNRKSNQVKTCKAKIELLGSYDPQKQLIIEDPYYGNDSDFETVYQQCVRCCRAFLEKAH
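Buffer or medium: Bis-Tris pH 6.0, DTT, detergent; Assay system: LMPTP-A enzyme; Quantity: 0.625 nM enzyme; Detection: endpoint fluorescence intensity; Times: 50 min dark incubation at room temperature; Controls: substrate-only low control, DMSO enzyme-plus-substrate high control; Doses: single 20 µM dose; Read-out: percent inhibition versus substrate-only and uninhibited controls; Reagent: 400 µM OMFP.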
PP1 counter – PP1-alpha phosphatase inhibitors, primary screen, counter-screen for PP5 inhibitor project, biochemical, fluorescence, OMFP substrate, single point; purified PP1alpha; Serine/threonine-protein phosphatase PP1-alpha catalytic subunit (Homo sapiens), P62136; AID 2235, 2010; hit rate 0.9% among 320,000; inhibition, % at 6.7 µM;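 active = inhibition above the mean inhibition of all tested compounds plus 3 SD, computed separately for each screening campaign, cut at about 15% in these data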
Scp1 confirm – Scp-1 phosphatase inhibitors, retest, confirmation, biochemical, colorimetric, single concentration; shares compounds with Scp1 inh; recombinant SCP-1 catalytic domain, phosphate release, malachite green absorbance; inhibition, % at 20 µM; hit rate 61% among 2,500; AID 540281, 2011;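 also: plate controls were DMSO with enzyme for no effect and buffer wells lacking enzyme for full effect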
MG interference – colorimetric readout interference by compounds, confirmation, artefact control for Scp-1 inhibitor project, biochemical, single concentration; shares compounds with Scp1 inh; Colorimetric interference counterscreen, malachite green absorbance 630 nm; apparent inhibition (interference), % at 20 µM; 2,500 tested, under 10 active; AID 540313, 2011;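 also: compounds added after enzyme reaction finished so only phosphate colour detection is probed; plate controls were DMSO wells with completed Scp-1 reaction for no effect and substrate wells lacking enzyme for full effect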
Scp1 DSF – Scp-1 binding by thermal shift, confirmation, orthogonal assay for Scp-1 inhibitor project, biophysical, differential scanning fluorimetry | shares compounds with Scp1 inh | Recombinant SCP1, Sypro Orange thermal shift Tm | thermal shift relative to vanadate control, % at 40 µM | hit rate 25% among 1,500 | AID 540329, 2011;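 active = substances whose mean melting-temperature shift, as a percentage of the reference inhibitor's shift, reaches about 5.3%, limit read from the data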;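 also: 0% = Tm of DMSO wells and 100% = Tm with sodium orthovanadate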
Active calls of the source: *; · = no result shown. Shown are actives, neighbours in structure and some others; about 1.9% of the full set was active somewhere.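 The calls were made as follows, unless noted: active = inhibition of at least 30% at 20 µM; inactive = the rest.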

SMILES	STEP inh	Scp1 inh	PP5 primary	LMPTP block	PP1 counter	Scp1 confirm	MG interference	Scp1 DSF
O=C(O)CN1C(=O)/C(=C\c2ccc(OC(=O)c3ccco3)cc2)SC1=S	14.7	5.9	2.5	1.9	-0.5	·	·	·
S=C(NC1CCCC1)N1CCOCC1	-1.4	0.7	-0.1	-1.9	-1.4	·	·	·
CCCc1nnc2c(N(C)S(=O)(=O)c3ccc(C)cc3)nc3ccccc3n12	1.9	0.5	0.1	-1.4	-3.3	·	·	·
CCn1c(SCC(=O)N/N=C/C=C/c2ccco2)nnc1-c1ccccc1	0.0	23.7	-1.3	-1.1	3.2	·	·	·
N#Cc1ccsc1NC(=O)COC(=O)CCS(=O)(=O)c1ccccc1	-0.9	50.2*	·	11.7	·	68.6*	-9.5	5.7*
Cn1c(CC(=O)NN)c(Sc2ccccc2)c2ccccc21	0.8	-10.0	1.6	2.0	-3.8	·	·	·
COc1ccc(N2CCN(C(CNC(=O)CC(C)(C)C)c3ccc4c(c3)OCO4)CC2)cc1 (stereo not drawn)	1.4	63.6*	-2.6	-0.7	-2.3	-9.7	-10.1	·
Cc1cccc(-c2cc(C(=O)N/N=C/c3cccnc3)c3ccccc3n2)c1	-0.7	-6.2	4.0	0.3	-3.2	·	·	·
Cc1nnc(SCC(=O)O)o1	0.3	-2.2	-0.2	-1.3	-2.5	·	·	·
CCOc1ccc(NC(=O)c2ccc(NC(=O)c3ccc(NC(N)=O)cc3)cc2)cc1	9.1	58.8*	·	35.2	·	35.1*	-12.9	8.0*
COc1ccc(NC(=O)CSCC(=O)N(C)CC(=O)Nc2ccc(Cl)c(C(F)(F)F)c2)cc1	-1.2	-8.9	0.9	1.4	0.9	·	·	·
N#CC1=C(N)n2c(s/c(=C\c3ccco3)c2=O)=C(C#N)C1c1ccco1 (stereo not drawn)	10.7	63.1*	1.1	11.1	5.1	70.8*	-5.2	17.6*
CCOc1ccccc1NC(=O)N1CCC(NC(=O)c2cccc(C)c2)CC1	7.3	99.3*	2.9	31.8	-1.4	67.2*	-15.9	-14.8
CC(=O)c1ccc(OCC(O)CN2CCN(CCN3C(=O)c4cccc5cccc(c45)C3=O)CC2)cc1 (stereo not drawn)	-1.5	-2.7	0.1	18.8	-3.3	·	·	·
CCCCOC(=O)c1ccc(NC(=S)N2CCN(c3ncc4c(=O)c(C(=O)O)cn(CC)c4n3)CC2)cc1	7.9	-5.2	0.5	40.3	5.5	·	·	·
Cc1ccc(S(=O)(=O)NC(C(=O)N2CCOCCOCCOCC2)C(C)C)cc1 (stereo not drawn)	1.8	-5.5	-1.2	-0.6	-0.8	·	·	·
Cc1nc2ccc(NC(=O)N3CCCCC3)cc2nc1C	-3.6	-4.2	-0.7	0.5	-3.4	·	·	·
Cc1cc2oc(C(=O)NCCc3ccc(S(N)(=O)=O)cc3)c(C)c2cc1C	7.6	85.4*	-0.4	49.8*	5.2	70.8*	-16.1	-11.0
CCOC(=O)N(O)c1ccc(C=Cc2ccccc2)cc1	2.3	59.2*	·	4.8	·	50.4*	-7.6	-17.9
CCCC(c1nnnn1Cc1ccc2c(c1)OCO2)N1CCC(C(N)=O)CC1 (stereo not drawn)	0.0	9.3	-0.6	0.4	-1.2	·	·	·
O=C(CNC(=O)c1ccccc1Br)NCC(c1ccco1)N1CCCCC1 (stereo not drawn)	-1.0	-1.9	·	-0.1	·	·	·	·
Cc1ccn2c(=O)nc(SCC(=O)NCc3ccco3)nc2c1	1.1	71.7*	0.6	0.6	-2.8	35.3*	-11.4	-15.5
O=C(O)C(O)Cc1c[nH]c2ccccc12 (stereo not drawn)	1.6	9.5	-3.7	-0.8	1.0	·	·	·
CCCn1c(SCCN2CCOCC2)nc2c1c(=O)n(C)c(=O)n2C	2.5	-3.7	·	2.1	·	·	·	·
O=C(Nc1cccc(NC(=O)C2CCCO2)c1)C1CCCO1 (stereo not drawn)	-1.7	56.1*	-1.4	-1.8	-0.5	-14.4	-13.4	·
SMILES	STEP inh	Scp1 inh	PP5 primary	LMPTP block	PP1 counter	Scp1 confirm	MG interference	Scp1 DSF
O=S(=O)(NCc1ccc(Cl)cc1)NCc1ccc(Cl)cc1	-1.4	-7.0	1.2	-1.6	0.5	·	·	·
N#CCCN(C(=O)CSc1nnc(-c2ccncc2)n1C1CC1)c1ccccc1	-1.7	-6.8	-1.4	-2.5	-3.1	·	·	·
CCOc1ccccc1-c1nc(-c2cc3ccc(C)cc3[nH]c2=O)no1	32.7	57.0*	8.3	3.5	-1.4	39.4*	-3.8	-4.1
CC1C[N+](=C2C=C(N3CCOCC3)CC(C)(C)C2)CC(C)O1 (stereo not drawn)	-0.7	102.9*	-0.2	-0.9	0.0	91.5*	-3.8	-15.7
O=c1oc2ccccc2c(N2CCCC2)c1[N+](=O)[O-]	-0.5	-0.6	-2.5	-0.3	-2.3	·	·	·
COc1ccccc1NC(=O)CCC(=O)Nc1nnc(C2CCCCC2)s1	-1.0	-4.0	1.6	0.1	0.3	·	·	·
COc1ccc(CN(C)CCCn2ccc(NC(=O)OCc3ccccc3)nc2=O)cc1OC	0.4	·	·	-0.4	·	·	·	·
CC(OC(=O)C12CC3CC(CC(O)(C3)C1)C2)C(N)=O (stereo not drawn)	-1.7	-5.0	2.8	-1.0	0.7	·	·	·
Cc1nn(Cc2ccccc2Cl)c(C)c1NC(=O)C1C2CCC(O2)C1C(=O)O (stereo not drawn)	-3.0	5.7	·	-0.4	·	·	·	·
CC(=O)c1cccc(NC(=O)CN(c2ccccc2)S(C)(=O)=O)c1	-1.9	-8.1	-0.8	-1.6	-2.4	·	·	·
Cc1cc(CSc2ccccc2)ccc1NC(=O)c1cccc([N+](=O)[O-])c1	-2.0	53.6*	0.3	-1.3	-3.9	-11.7	-16.4	·
NS(=O)(=O)c1ccc(-n2nc(C(=O)O)cc2-c2ccc(Cl)cc2)cc1	-1.6	-5.3	1.0	0.3	9.2	·	·	·
C=CC#CC1(O)CC(C)[N+](C)(C)CC1C (stereo not drawn)	-0.9	103.7*	-2.0	-2.6	-7.9	77.7*	-15.0	-25.6
O=C(Cc1c(C(=O)O)[nH]c2ccccc12)NCCN1CCN(c2cccc(Cl)c2)CC1	0.4	-3.1	0.5	-1.3	0.6	·	·	·
CN(C)S(=O)(=O)c1cccc(-c2nn(-c3ccccc3)cc2/C=C(\C#N)c2nc3ccccc3[nH]2)c1	0.2	-1.9	1.8	0.6	-1.9	·	·	·

Bioassay records from PubChem BioAssay.
